A selection: hits, their analogues and other compounds. The true share with any hit is near 4.3%.
AHR activator = activators of human aryl hydrocarbon receptor. P35869. AHR-responsive luciferase reporter cells, luminescence. activation, % at 5 µM. 320,000 compounds, 2.5% hits. AID 2796; in the data active = activation above about 47%
CR mimetic SO = yeast age-related superoxide inhibition as caloric restriction mimetic; S. cerevisiae aged cells, superoxide DHE fluorescence; stronger effect = lower value; superoxide response (% of plate mean), % at 10 µM; 330,000 compounds, 0.18% hits; AID 2690;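 active = superoxide response under a set limit, about three screen SD below normal, cut at about 65% in these data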;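 note: yeast aged for seven days with compound at 30 °C before DHE staining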
Hep lipid drop = modulators of hepatic lipid droplet formation; 240,000 compounds, 0.4% hits; inhibition, % at 6.5 µM; AML12 mouse hepatocytes, oleate lipid droplets, BODIPY imaging; AID 1656;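 active = lipid droplet intensity inhibited by at least 50%, with more than 500 cells counted; inconclusive = wells with under 300 cells, treated as cytotoxic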
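Assay system: AML12 hepatocytes (mouse) / Also added: 100 µM oleic acid challenge / Times: overnight treatment with compound plus oleate / Detection: high-content imaging of BODIPY-stained droplets and DAPI nuclei / Evaluation: % inhibition of lipid droplet signal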
SMARCA2 act = SMARCA2 function activation, primary screen; activation, % at 9.1 µM; 370,000 compounds, 1% hits; MG213 cells, MMTV-luciferase reporter, dexamethasone, overnight; in the data active = activation above about 7.8%
SR-BI uptake up = enhances SR-BI lipid uptake from DiI-HDL. CHO ldlA[mSR-BI] cells, DiI-HDL uptake fluorescence, 3 h; 100 = double the neutral-control signal. activation, % at 12.5 µM. 320,000 compounds, 0.096% hits;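 active = mean replicate activation of at least 60% and every replicate at or above 60%; inconclusive = mean or all-replicate condition met, but not both; inactive = mean below 60% and not all replicates reaching 60%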
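system = CHO ldlA[mSR-BI] cells, LDL receptor-null, SR-BI overexpressing | medium = Ham's F12 with 0.5% BSA, HEPES 25 mM, pH 7.4 | probe or stimulus = DiI-HDL 10 µg/mL | compound dosing = single-point compound dose | incubation = compound exposure 3 h, 37 °C | technique = DiI fluorescence, bottom read | read-out = cell-associated DiI fluorescence as measure of HDL uptake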
SR-BI HDL uptake = inhibitors of mouse SR-BI mediated HDL lipid uptake | Q61009 | ldlA[mSR-BI] CHO cells, DiI-HDL uptake fluorescence, 3 h | inhibition, % at 12.5 µM | 320,000 compounds, 0.96% hits;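 active = mean replicate inhibition of at least 70% and a set share of replicates each scoring 70 or more; inconclusive = meets just one of the two criteria; inactive = fails both criteria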
Target sequence (Q61009 whole entry, looked up): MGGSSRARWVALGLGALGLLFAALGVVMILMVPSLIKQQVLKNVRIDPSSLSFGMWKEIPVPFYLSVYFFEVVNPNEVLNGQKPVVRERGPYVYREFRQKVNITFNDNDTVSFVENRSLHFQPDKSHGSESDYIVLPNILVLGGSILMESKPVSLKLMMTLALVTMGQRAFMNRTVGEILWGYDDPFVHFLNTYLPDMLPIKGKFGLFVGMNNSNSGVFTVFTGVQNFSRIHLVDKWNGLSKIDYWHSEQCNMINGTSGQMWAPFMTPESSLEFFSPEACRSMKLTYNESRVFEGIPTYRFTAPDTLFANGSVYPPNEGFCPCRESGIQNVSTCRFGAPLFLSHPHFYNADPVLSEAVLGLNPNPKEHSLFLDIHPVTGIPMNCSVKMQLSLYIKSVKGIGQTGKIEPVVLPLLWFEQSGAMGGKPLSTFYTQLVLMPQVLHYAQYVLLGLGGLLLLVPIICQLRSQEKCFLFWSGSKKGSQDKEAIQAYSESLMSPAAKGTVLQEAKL
Hits are given with their value.

O=C(Nc1ccc2c(c1)OCO2)c1cc2ncc(Br)cn2n1 was read as Hep lipid drop 68.8, SMARCA2 act inactive, SR-BI uptake up inactive and SR-BI HDL uptake inactive.
`Brc1ccc2c(c1)C(C1=NCCN1)c1ccccc1CS2` (configuration not stated) gave AHR activator inactive, CR mimetic SO inactive, Hep lipid drop inactive, SMARCA2 act inactive, SR-BI uptake up inactive and SR-BI HDL uptake inactive.
For CCOc1cc(NC(=S)NC)c(OCC)cc1NC(=O)c1ccco1 the results were AHR activator inactive, CR mimetic SO inactive, Hep lipid drop inactive, SMARCA2 act inactive, SR-BI uptake up inactive and SR-BI HDL uptake inactive.
Screening Cc1ccc(-c2cc(C(=O)Nc3cc(C)ccc3C)[nH]n2)c(O)c1 returned AHR activator inactive, CR mimetic SO inactive, Hep lipid drop inactive, SMARCA2 act inactive, SR-BI uptake up inactive and SR-BI HDL uptake inactive.
`O=C(c1ccccc1)N1CCC(Oc2cccnc2)CC1` gave SMARCA2 act inactive.
Screening Nc1ccc2oc(-c3cc(Br)ccc3Cl)nc2c1 returned AHR activator 49, CR mimetic SO inactive, SR-BI uptake up inactive and SR-BI HDL uptake inactive.
CCC(=O)OCCCN1C(=O)CCC12CCC(C)CC2 (configuration not stated) was read as SMARCA2 act inactive.
Screening Cc1cccc(-n2ccnc2SCC(=O)Nc2ccc3c(c2)OCCO3)c1 returned AHR activator inactive, CR mimetic SO inactive, Hep lipid drop inactive, SMARCA2 act inactive, SR-BI uptake up inactive and SR-BI HDL uptake inactive.
Screening CC(C)CSc1nnc2c3ccccc3n(C)c2n1 returned AHR activator 57, CR mimetic SO inactive, Hep lipid drop inactive, SMARCA2 act inactive, SR-BI uptake up inactive and SR-BI HDL uptake inactive.
`CCn1c(=O)n(CC(=O)N2CCOCC2)c(=O)c2ccccc21` gave SMARCA2 act inactive.
COc1cccc(-c2ccc(CC[C@H]3O[C@H]4CC[C@H](CO)O[C@H]4C[C@H]3NS(C)(=O)=O)cc2)c1 was read as SMARCA2 act inactive.
Screening O=C(NCCc1c[nH]c2ccccc12)OCc1cn(Cc2cccc(C(F)(F)F)c2)nn1 returned SMARCA2 act inactive.
Screening Cc1cc(NC(=O)c2cnn3c(C(F)(F)F)cc(-c4ccc(Br)cc4)nc23)no1 returned AHR activator inactive, CR mimetic SO inactive, Hep lipid drop inactive, SMARCA2 act inactive, SR-BI uptake up inactive and SR-BI HDL uptake 77.
O=C(Nc1ccccc1O)c1c(O)c2c([nH]c1=O)CCCC2 was read as AHR activator 56.8, CR mimetic SO inactive, Hep lipid drop inactive, SMARCA2 act inactive, SR-BI uptake up inactive and SR-BI HDL uptake inactive.
COC(=O)[C@]12CCCCC=C1N(Cc1ccc(OC)cc1)C(=O)[C@@H]2CC(=O)NCCCN1CCCC1=O was read as SMARCA2 act inactive.
For COc1cccc2c1C(=O)c1ccc3ccccc3c1C2=O the results were AHR activator 61.9, CR mimetic SO inactive, Hep lipid drop inactive, SR-BI uptake up inactive and SR-BI HDL uptake inactive.
Screening COc1ccc(CN2C(C(=O)NCC(C)C)CSCCS2(=O)=O)cc1 (configuration not stated) returned SMARCA2 act inactive.
Cc1cc(OCCn2ccnc2)ccc1C(C)C was read as AHR activator 63.9, CR mimetic SO inactive, Hep lipid drop inactive, SMARCA2 act inactive, SR-BI uptake up inactive and SR-BI HDL uptake inactive.
N#C/C(=C\Nc1ccc2cn[nH]c2c1)c1nc(-c2ccc(Cl)cc2)cs1 was read as AHR activator 52.2, CR mimetic SO inactive, Hep lipid drop inactive, SMARCA2 act inactive, SR-BI uptake up inactive and SR-BI HDL uptake inconclusive.
For CCN(C(=O)[C@@H](C1CC1)[C@@H](O)c1ccc(Cl)cc1)c1ccccc1 the results were SMARCA2 act inactive.
`CCOc1cc(NC(=S)Nc2ccccc2)c(OCC)cc1NC(=O)c1ccccc1` gave AHR activator inactive, CR mimetic SO inactive, SMARCA2 act inactive, SR-BI uptake up inactive and SR-BI HDL uptake 80.5.
`COc1ccccc1NC(=O)Nc1nnc(C(C)C)s1` gave AHR activator 60.1, CR mimetic SO inactive, Hep lipid drop inactive, SMARCA2 act inactive, SR-BI uptake up inactive and SR-BI HDL uptake inactive.
`O=C(CSc1nnc(-c2ccccc2)n1-c1ccc(Cl)cc1)Nc1cccc2ccccc12` gave SMARCA2 act inactive.
For COC(=O)[C@]12C[C@H](CC(=O)N3CCN(C(=O)C4CC4)CC3)C(=O)N(Cc3ccco3)C1=C[C@H](C1CCCC1)O[C@@H]2C the results were SMARCA2 act inactive.
`O=C(COn1nnc2ccc(S(=O)(=O)N3CCOCC3)cc21)Nc1c(F)c(F)c(F)c(F)c1F` gave AHR activator inactive, CR mimetic SO inactive, Hep lipid drop inactive, SMARCA2 act inactive, SR-BI uptake up inactive and SR-BI HDL uptake inactive.
CCc1ccc2oc(-c3cc(N)ccc3O)nc2c1 was read as AHR activator 74, CR mimetic SO inactive, Hep lipid drop inactive, SMARCA2 act inactive, SR-BI uptake up inactive and SR-BI HDL uptake inactive.
For COc1ccc(/C=C/C(=O)NCC(=O)N/N=C/c2cc(Br)ccc2OCc2ccccc2)cc1 the results were AHR activator inactive, CR mimetic SO inactive, Hep lipid drop inactive, SMARCA2 act inactive, SR-BI uptake up inactive and SR-BI HDL uptake 79.0.
Cc1ccc(C(=O)N/C(=C\c2ccco2)C(=O)NCc2cccnc2)cc1 was read as AHR activator inactive, CR mimetic SO inactive, Hep lipid drop inactive, SMARCA2 act 8.0, SR-BI uptake up inactive and SR-BI HDL uptake inactive.
For CCC(NC(=O)Cn1c(-c2ccccc2)cc(C(C)=O)c1C)c1ccccc1 (configuration not stated) the results were SMARCA2 act inactive.
For Cc1ccc(C(=O)C(c2ccccc2)N2Cc3ccccc3C2=N)cc1 (configuration not stated) the results were AHR activator 65, CR mimetic SO inactive, Hep lipid drop inactive, SR-BI uptake up inactive and SR-BI HDL uptake inactive.
`CCOc1ccccc1-c1nc(-c2ccc(NC(=O)Cc3ccc(OC)cc3)cc2)no1` gave AHR activator inactive, CR mimetic SO inactive, SMARCA2 act inactive, SR-BI uptake up inactive and SR-BI HDL uptake 99.
`COc1ccc2c3c(cccc13)OC2=O` gave AHR activator inactive, CR mimetic SO inactive, Hep lipid drop inactive, SMARCA2 act inactive, SR-BI uptake up inactive and SR-BI HDL uptake inactive.
For Cc1ccc(Nc2nc3ccccc3nc2Nc2c(C)n(C)n(-c3ccccc3)c2=O)cc1 the results were AHR activator inactive, CR mimetic SO inactive, Hep lipid drop inactive, SMARCA2 act inactive, SR-BI uptake up inactive and SR-BI HDL uptake 92.3.
CCOC(=O)c1c(NC(=O)C2=C(C)NC(=S)NC2c2ccc(C)cc2)sc(C)c1C (configuration not stated) was read as AHR activator inactive, CR mimetic SO inactive, Hep lipid drop inactive, SMARCA2 act inactive, SR-BI uptake up inactive and SR-BI HDL uptake 72.
`Cc1cccn2c(=O)c(C=O)c(N3CCN(c4ccc(F)cc4)CC3)nc12` gave AHR activator 64, CR mimetic SO inactive, Hep lipid drop inactive, SMARCA2 act inactive, SR-BI uptake up inactive and SR-BI HDL uptake inactive.
